# The entries come from a sample that favours hits as a whole.
# INS-1E ATP HTS – protection of INS-1E cells from cytokine death, primary screen, ATP luminescence, single point; actives 0.1% (n = 20,000); INS-1E cytokine-induced death, 48 h; normalised: neutral wells 0, positive control 100; protection from cytokine-induced ATP loss, % at 10 µM;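 active means mean replicate protection from cytokine-induced ATP loss at least 50% and at least 75% of replicates each reaching 50%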
#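 Assay system: INS-1E rat cells / Quantity: 8000 cells per well / Medium: RPMI without phenol red, 5% FBS / Probe or stimulus: three-cytokine cocktail (IFN-γ, TNF-α, IL-1β) / Dosing: one compound concentration, pin transfer / Timing: 48 h co-treatment, 10 min post-lysis read / Technique: CellTiter-Glo luminescence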
# A1 apoptosis 2 – A1 inhibitors via caspase activation, primary screen, cell-based, luminescence, HTS, two replicates. 24,000 tested, under 10 active. caspase activation, % (concentration not given with the values). MEF A1-2A-BIM cells, caspase-Glo luminescence, 3 h; percent of clofoctol response, DMSO zero; in the data active means caspase activation above about 5.9%
#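 Evaluation: Caspase-3/7 activity from luminescence increase | Assay system: A1-2A-BIM mouse embryonic fibroblasts | Quantity: 2500 MEF cells/well | Medium: RPMI-1640 plus 10% FBS | Detection: Caspase-Glo 3/7 luminescence, 1 h at room temperature | Dosing: 50 nL compound per well, pinned | Timing: Cells settled overnight, compound exposure 3 h at 37 °C, 5% CO2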
# T cruzi HTS – inhibitors of intracellular Trypanosoma cruzi, primary screen, cell-based, plate reader, single point, set 2; intracellular Trypanosoma cruzi in host cells; activity score (inhibition), % at 5.01 µM; actives 4.9% (n = 22,000); AID 651903, 2012; in the data active means activity score above about 55%;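 further: parasites and compound incubated about four days before reading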
# Numbers stand for hits; i = inactive; nt = no result shown.
SMILES,INS-1E ATP HTS,A1 apoptosis 2,T cruzi HTS
O=C(CCCCCCC(=O)Nc1ccccc1O)N/N=C/c1ccc(-c2cccc(Cl)c2)o1,nt,i,nt
CN(CCO)c1ccc(/C=N/NC(=O)CCCCCC(=O)NO)cc1,nt,i,nt
C=CCC/C=N/NC(=O)CCCCCCC(=O)NO,nt,i,nt
O=C(O)CCCCCCC(=O)N/N=C/c1cn(S(=O)(=O)c2ccccc2)c2ccccc12,i,nt,i
COC(=O)CCCCCCC(=O)N/N=C/[C@H](O)[C@@H](O)[C@@H](O)[C@H](O)CO,i,i,i
C[C@@H]1CN([C@H](C)CO)C(=O)c2cc(NC(=O)CCCN(C)C)ccc2O[C@@H]1CN(C)Cc1ccc2c(c1)OCO2,i,i,i
COc1ccc(S(=O)(=O)Nc2ccc3c(c2)C(=O)N([C@H](C)CO)C[C@H](C)[C@@H](CN(C)Cc2ccc(Cl)c(Cl)c2)OCCCC[C@H](C)O3)cc1,nt,i,nt
C[C@@H]1CN([C@@H](C)CO)C(=O)CCCn2cc(nn2)CO[C@H]1CN(C)Cc1ccc(Oc2ccccc2)cc1,i,i,67.5
Cc1ccc(/C=N/NC(=O)CCCCCCC(=O)NO)o1,nt,i,nt
C[C@@H]1CCCCO[C@H](CN(C)C(=O)Nc2ccc(C(F)(F)F)cc2)[C@@H](C)CN([C@H](C)CO)C(=O)c2cc(NC(=O)Nc3ccccc3)ccc2O1,i,i,57
C[C@@H]1CN([C@@H](C)CO)C(=O)Cc2cc(NC(=O)Cc3ccccc3)ccc2O[C@@H]1CN(C)Cc1ccc(Cl)c(Cl)c1,i,i,66
C[C@H]1CN([C@@H](C)CO)C(=O)c2cc(NC(=O)Nc3cccc4ccccc34)ccc2O[C@@H]1CN(C)Cc1ccc2c(c1)OCO2,i,i,i
C[C@@H]1CCCCO[C@@H](CN(C)C(=O)Nc2ccc(C(F)(F)F)cc2)[C@@H](C)CN([C@H](C)CO)C(=O)c2cc(NS(=O)(=O)c3ccc(Cl)cc3)ccc2O1,i,nt,72
C[C@H](CO)N1C[C@H](C)[C@@H](CN(C)Cc2ccc(Cl)c(Cl)c2)Oc2ccc(NC(=O)Cc3cn(C)c4ccccc34)cc2C1=O,i,i,i
O=C(NO)c1ccc(C(=O)N/N=C/c2ccc(OCCO)cc2)cc1,i,nt,i
COC(=O)CCCCCCC(=O)N/N=C/c1cc(Br)c(O)c(Br)c1,i,i,i
C[C@@H]1CN([C@H](C)CO)C(=O)Cc2cc(NC(=O)Cc3ccccc3)ccc2O[C@H]1CN(C)Cc1ccc2c(c1)OCO2,i,nt,i
C[C@@H]1CCCCO[C@H](CN(C)CC2CCCCC2)[C@@H](C)CN([C@H](C)CO)C(=O)c2cc(NC(=O)Nc3ccc(C(F)(F)F)cc3)ccc2O1,i,i,70
C[C@H](CO)N1C[C@H](C)[C@H](CN(C)Cc2ccccc2)Oc2ccc(NC(=O)Nc3ccc(F)cc3)cc2CC1=O,i,i,i
C[C@H](CO)N1C[C@H](C)[C@@H](CN(C)Cc2ccc(C(=O)Nc3ccccc3N)cc2)Oc2c(NC(=O)Nc3ccc(F)cc3)cccc2C1=O,i,nt,i
O=C1c2ccccc2C(=O)N1[C@@H]1CCCN(Cc2cccc(OCCO)c2)C1,nt,i,nt
C[C@@H]1CN([C@H](C)CO)C(=O)CCCn2nncc2CO[C@H]1CN(C)Cc1ccc(-c2ccccc2)cc1,i,nt,i
O=C(NO)c1ccc(C(=O)N/N=C/c2ccc(Br)o2)cc1,i,i,i
C[C@@H]1CN([C@H](C)CO)C(=O)c2cccc(NC(=O)Nc3ccc(C(F)(F)F)cc3)c2O[C@@H]1CN(C)S(=O)(=O)c1ccccc1,i,i,i
C[C@@H]1CN([C@@H](C)CO)C(=O)c2cc(NC(=O)Nc3ccc(C(F)(F)F)cc3)ccc2O[C@@H](C)CCCCO[C@@H]1CN(C)CC1CCCCC1,nt,i,nt
SMILES,INS-1E ATP HTS,A1 apoptosis 2,T cruzi HTS
O=C(N/N=C/c1nccs1)c1ccccn1,i,i,i
C[C@H]1CN([C@@H](C)CO)C(=O)c2cccc(NC(=O)Nc3ccc(C(F)(F)F)cc3)c2O[C@@H]1CN(C)C(=O)Nc1ccc(F)cc1,i,i,i
COC(=O)CCCCCCC(=O)N/N=C/c1ccccc1Cl,i,nt,i
C[C@H](CO)N1C[C@H](C)[C@H](CN(C)S(=O)(=O)c2ccccc2)Oc2ccc(NS(=O)(=O)c3ccc(F)cc3)cc2C1=O,i,i,58
C[C@H](CO)N1C[C@H](C)[C@H](CN(C)S(C)(=O)=O)Oc2ccc(NC(=O)Cc3ccccc3)cc2CC1=O,i,nt,i
C[C@@H]1CN([C@@H](C)CO)C(=O)c2cc(NC(=O)Nc3cccc4ccccc34)ccc2O[C@@H]1CN(C)Cc1ccc2c(c1)OCO2,i,nt,56
C[C@@H]1CN([C@@H](C)CO)C(=O)c2cccc(NS(=O)(=O)c3cn(C)cn3)c2O[C@H]1CN(C)CC1CCCCC1,i,nt,62
CC(C)NC(=O)Nc1ccc2c(c1)CC(=O)N([C@H](C)CO)C[C@H](C)[C@H](CN(C)Cc1ccc(-c3ccccc3)cc1)O2,i,i,67
Cc1cc(C(=O)Nc2cccc3c2O[C@H](CN(C)CC2CC2)[C@H](C)CN([C@@H](C)CO)C3=O)n(C)n1,i,i,61
C[C@@H]1CN([C@@H](C)CO)C(=O)Cc2cc(NC(=O)Cc3ccccc3)ccc2O[C@@H]1CN(C)Cc1ccccc1,i,nt,i
C[C@H]1CN([C@@H](C)CO)C(=O)Cc2cc(NC(=O)Cc3cn(C)c4ccccc34)ccc2O[C@H]1CN(C)Cc1ccc(Oc2ccccc2)cc1,i,i,59
Cc1ccsc1/C=N/NC(=O)CCCCCCC(=O)O,i,i,i
COc1ccc(S(=O)(=O)N(C)C[C@H]2Oc3ccc(NC(=O)CCCCCC(=O)Nc4ccccc4N)cc3C(=O)N([C@@H](C)CO)C[C@@H]2C)cc1,i,i,i
C[C@@H]1CN([C@H](C)CO)C(=O)c2cc(NC(=O)CCN3CCOCC3)ccc2O[C@H]1CN(C)S(C)(=O)=O,i,nt,i
C[C@H](O)[C@H](O)[C@@H](O)[C@@H](O)/C=N/NC(=O)CCCCCCC(=O)Nc1ccccc1O,i,i,i
Cc1ccc(S(=O)(=O)N2CCC[C@H]2CN=[N+]=[N-])cc1,nt,i,nt
Cc1ccc(S(=O)(=O)N(C)C[C@H]2Oc3c(NC(=O)Nc4ccc(C(F)(F)F)cc4)cccc3C(=O)N([C@@H](C)CO)C[C@H]2C)cc1,i,i,79
C[C@@H]1CN([C@H](C)CO)C(=O)Cc2cc(NC(=O)Nc3ccc(C(F)(F)F)cc3)ccc2O[C@H]1CN(C)Cc1ccc(Cl)c(Cl)c1,i,nt,i
C[C@H]1CN([C@@H](C)CO)C(=O)c2cc(NC(=O)CCCCCC(=O)Nc3ccccc3N)ccc2O[C@H]1CN(C)C(=O)NC1CCCCC1,i,i,i
C[C@@H]1CCCCO[C@H](CN(C)C(=O)NC2CCCCC2)[C@@H](C)CN([C@H](C)CO)C(=O)c2cc(NC(=O)Nc3ccc(C(F)(F)F)cc3)ccc2O1,i,nt,64
Cc1noc(C)c1S(=O)(=O)Nc1ccc2c(c1)C(=O)N([C@H](C)CO)C[C@H](C)[C@H](CN(C)Cc1ccc(-c3ccccc3)cc1)O2,i,i,65
Cc1noc(C)c1S(=O)(=O)Nc1ccc2c(c1)CC(=O)N([C@H](C)CO)C[C@@H](C)[C@H](CN(C)Cc1ccc(-c3ccccc3)cc1)O2,i,i,58
